In data set [1] the test system is Staphylococcus aureus. Description: Antibacterial activity against Staphylococcus aureus MTCC 740 assessed as inhibition of bacterial growth at 50 uM measured after 48 hrs by agar well diffusion method. Type of data set: functional. To be noted: read-out: IZ. A general note: A growth-free zone around the sample is the usual read-out of agar diffusion tests.
Data set [2] has as its system Staphylococcus aureus. Description: Antibacterial activity against clinically isolated Staphylococcus aureus RBRJ010 assessed as inhibition of bacterial growth at 50 uM measured after 48 hrs by agar well diffusion method. The data set is classed as functional. To be noted: read-out: IZ.
Data set [3] concerns Staphylococcus epidermidis. Description: Antibacterial activity against Staphylococcus epidermidis MTCC 435 assessed as inhibition of bacterial growth at 50 uM measured after 48 hrs by agar well diffusion method. The data set is classed as functional. To be noted: read-out: IZ.
Data set [4] concerns Staphylococcus aureus. Kind of data set: Antibacterial activity against clinically isolated Methicillin-resistant Staphylococcus aureus assessed as inhibition of bacterial growth at 50 uM measured after 48 hrs by agar well diffusion method. Type of data set: functional. The note with it: read-out: IZ.
The subject of data set [5] is Staphylococcus aureus. Description: Antibacterial activity against Methicillin-resistant Staphylococcus aureus ATCC 33591 assessed as inhibition of bacterial growth at 50 uM measured after 48 hrs by agar well diffusion method. Type of data set: functional. To be noted: read-out: IZ. Summed up:
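Agar well diffusion on Mueller Hinton agar seeded with bacteria at 0.5 McFarland. […] Incubated 48 h at 37 °C aerobically; zone of inhibition diameter (mm) measured. Triplicate.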

Data set [6] relates to Enterococcus faecalis. Description: Antibacterial activity against Enterococcus faecalis MTCC 439 assessed as inhibition of bacterial growth at 50 uM measured after 48 hrs by agar well diffusion method. To be noted: read-out: IZ. Type of data set: functional.
Data set [7] relates to Enterococcus faecalis. Kind of data set: Antibacterial activity against clinically isolated Enterococcus faecalis RBRJ015 assessed as inhibition of bacterial growth at 50 uM measured after 48 hrs by agar well diffusion method. The data set is classed as functional. The note with it: read-out: IZ.
Data set [8] relates to Klebsiella pneumoniae. Kind of data set: Antibacterial activity against Klebsiella pneumoniae MTCC 109 assessed as inhibition of bacterial growth at 50 uM measured after 48 hrs by agar well diffusion method. The data set is classed as functional. The note with it: read-out: IZ.
Data set [9] deals with Klebsiella pneumoniae. Description: Antibacterial activity against clinically isolated Klebsiella pneumoniae RBRJ019 assessed as inhibition of bacterial growth at 50 uM measured after 48 hrs by agar well diffusion method. To be noted: read-out: IZ. Type of data set: functional.
The subject of data set [10] is Klebsiella pneumoniae. Kind of data set: Antibacterial activity against clinically isolated Klebsiella pneumoniae RBRJ024 assessed as inhibition of bacterial growth at 50 uM measured after 48 hrs by agar well diffusion method. The data set is classed as functional. The note with it: read-out: IZ.
The test system of data set [11] is Escherichia coli. Description: Antibacterial activity against Escherichia coli MTCC 119 assessed as inhibition of bacterial growth at 50 uM measured after 48 hrs by agar well diffusion method. Type of data set: functional. The note with it: read-out: IZ.
The test system of data set [12] is Escherichia coli. Kind of data set: Antibacterial activity against clinically isolated Escherichia coli RBRJ005 assessed as inhibition of bacterial growth at 50 uM measured after 48 hrs by agar well diffusion method. Type of data set: functional. The note with it: read-out: IZ.
The test system of data set [13] is Escherichia coli. Kind of data set: Antibacterial activity against clinically isolated Escherichia coli RBRJ013 assessed as inhibition of bacterial growth at 50 uM measured after 48 hrs by agar well diffusion method. To be noted: read-out: IZ. The data set is classed as functional.
The next data set concerns Enterobacter cloacae. Kind of data set: Antibacterial activity against clinically isolated Enterobacter cloacae RBRJ017 assessed as inhibition of bacterial growth at 50 uM measured after 48 hrs by agar well diffusion method. To be noted: read-out: IZ. The data set is classed as functional.
A further data set concerns Acinetobacter baumannii. Description: Antibacterial activity against clinically isolated Acinetobacter baumannii RBRJ027 assessed as inhibition of bacterial growth at 50 uM measured after 48 hrs by agar well diffusion method. The data set is classed as functional. To be noted: read-out: IZ.
Another data set has as its system Pseudomonas aeruginosa. Description: Antibacterial activity against Pseudomonas aeruginosa MTCC 424 assessed as inhibition of bacterial growth at 50 uM measured after 48 hrs by agar well diffusion method. The note with it: read-out: IZ. Type of data set: functional.
The subject of data set [14] is Staphylococcus aureus. Kind of data set: Antibacterial activity against Staphylococcus aureus MTCC 740 assessed as inhibition of bacterial growth measured after 48 hrs by broth microdilution method. Type of data set: functional. (Broth dilution looks for growth in wells or tubes with falling amounts of substance.)
Data set [15] has as its system Staphylococcus aureus. Kind of data set: Antibacterial activity against clinically isolated Staphylococcus aureus RBRJ010 assessed as inhibition of bacterial growth measured after 48 hrs by broth microdilution method. Type of data set: functional.
The subject of data set [16] is Staphylococcus epidermidis. Description: Antibacterial activity against Staphylococcus epidermidis MTCC 435 assessed as inhibition of bacterial growth measured after 48 hrs by broth microdilution method. Type of data set: functional.
Data set [17] has as its system Staphylococcus aureus. Kind of data set: Antibacterial activity against clinically isolated Methicillin-resistant Staphylococcus aureus assessed as inhibition of bacterial growth measured after 48 hrs by broth microdilution method. The data set is classed as functional.
For data set [18], the system named is Staphylococcus aureus. Kind of data set: Antibacterial activity against Methicillin-resistant Staphylococcus aureus ATCC 33591 assessed as inhibition of bacterial growth measured after 48 hrs by broth microdilution method. The data set is classed as functional.
Data set [19] deals with Staphylococcus aureus. Kind of data set: Bactericidal activity against Staphylococcus aureus MTCC 740 assessed as inhibition of bacterial growth measured after 48 hrs by agar plate method. Type of data set: functional. The method, boiled down: (§1)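 MBC: aliquots from microdilution wells without colour change subcultured on drug-free Mueller Hinton agar, 48 h at 37 °C aerobically. MBC is the lowest concentration with no visible growth. Triplicate.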

The subject of data set [20] is Staphylococcus aureus. Kind of data set: Bactericidal activity against clinically isolated Staphylococcus aureus RBRJ010 assessed as inhibition of bacterial growth measured after 48 hrs by agar plate method. The data set is classed as functional. The method, boiled down: (§2)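 MBC: 10 μL from wells showing no INT colour change after broth microdilution subcultured on drug-free Mueller Hinton agar, 48 h at 37 °C aerobically; lowest concentration with no visible growth taken as MBC (μM). Triplicate.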

For data set [21], the system named is Staphylococcus epidermidis. Kind of data set: Bactericidal activity against Staphylococcus epidermidis MTCC 435 assessed as inhibition of bacterial growth measured after 48 hrs by agar plate method. The data set is classed as functional. Summed up: as §2
For data set [22], the system named is Staphylococcus aureus. Kind of data set: Bactericidal activity against clinically isolated Methicillin-resistant Staphylococcus aureus assessed as inhibition of bacterial growth measured after 48 hrs by agar plate method. The data set is classed as functional.
In data set [23] the test system is Staphylococcus aureus. Description: Bactericidal activity against Methicillin-resistant Staphylococcus aureus ATCC 33591 assessed as inhibition of bacterial growth measured after 48 hrs by agar plate method. The data set is classed as functional. The method, boiled down: as §1
Data set [24] can be described thus: Cytotoxicity against mouse L929 cells assessed as reduction in cell viability measured after 72 hrs by MTT assay. The data set is classed as toxicity, cell-based. The method, boiled down: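 L929 cells (ATCC) grown in DMEM with 10% FBS and penicillin/streptomycin at 37 °C, 5% CO2; seeded at 5 × 10^3 cells per well and exposed to serial dilutions for 72 h, paclitaxel as positive control. MTT (5 mg mL−1), formazan dissolved in DMSO, absorbance at 490 nm; viability relative to control after blank subtraction; IC50 in μM.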
A general note: Formazan colour is commonly taken as a measure of viable cells.

A short description of data set [25]: Selectivity index, ratio of IC50 for cytotoxicity against mouse L929 cells to MIC for antibacterial activity against clinically isolated Methicillin-resistant Staphylococcus aureus. The data set is classed as toxicity, cell-based. The note with it: read-out: Selectivity Index.
Data set [26] relates to Klebsiella pneumoniae. To be noted: RBRJ019, dose 50.0 µM, time 48.0 hrs.
Data set [27] deals with Klebsiella pneumoniae. The note with it: RBRJ024, dose 50.0 µM, time 48.0 hrs.
The target of data set [28] is T1, 4,4'-diapophytoene synthase (Staphylococcus aureus, UniProt A9JQL9).
T1 sequence (A9JQL9 whole entry): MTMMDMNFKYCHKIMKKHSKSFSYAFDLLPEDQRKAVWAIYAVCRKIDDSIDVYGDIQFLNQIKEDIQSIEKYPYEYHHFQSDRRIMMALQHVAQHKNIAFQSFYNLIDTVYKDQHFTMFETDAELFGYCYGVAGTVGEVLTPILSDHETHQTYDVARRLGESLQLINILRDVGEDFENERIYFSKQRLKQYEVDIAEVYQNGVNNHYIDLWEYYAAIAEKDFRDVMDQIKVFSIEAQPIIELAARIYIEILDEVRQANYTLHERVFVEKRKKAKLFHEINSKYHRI
Kind of data set: Inhibition of Staphylococcus aureus CrtM.

From ChEMBL document CHEMBL5357047, “The development of thymol-isatin hybrids as broad-spectrum antibacterial agents with potent anti-MRSA activity” (RSC Med Chem, 2024) come the findings set out here.

In brackets after ≈: the same amount, converted by molar mass. Activity calls are given as the source filed them.

On to `Cc1ccc(C(C)C)c(OCc2cn(CCCN3C(=O)C(=O)c4cc(C)ccc43)nn2)c1`, for which the zone of inhibition at 50 µM amounted to 26.1 mm in the data set with Staphylococcus aureus [1]; 24.6 mm with Staphylococcus aureus [2]; 22.2 mm in data set [3]; 26.7 mm in the data set on Staphylococcus aureus [4]; 24.1 mm with Staphylococcus aureus [5]; 13.3 mm in the data set on Enterococcus faecalis [6]. Moreover, the zone of inhibition at 50 µM in the data set with Enterococcus faecalis [7] came to 13.4 mm; with Klebsiella pneumoniae [8] it was 19.2 mm; with Klebsiella pneumoniae [9], 18.5 mm; in the data set on Klebsiella pneumoniae [10], 17.2 mm; in the data set with Escherichia coli [11], 16.5 mm; in the data set with Escherichia coli [12] it was 18.2 mm. For the same compound, the zone of inhibition at 50 µM in the data set with Escherichia coli [13] turned out to be 17.6 mm; with Enterobacter cloacae, 15.4 mm; in the data set on Acinetobacter baumannii, 13.1 mm; in the data set with Pseudomonas aeruginosa, 19.5 mm. Also, the MIC (as a rule, the lowest concentration that inhibits growth of the organism) in the data set on Staphylococcus aureus [14] was determined as 3.9 µM (≈ 1.69 µg/mL); in the data set with Staphylococcus aureus [15], 7.8 µM (≈ 3.37 µg/mL); in data set [16], 15.6 µM (≈ 6.75 µg/mL); in the data set with Staphylococcus aureus [17], 3.9 µM (≈ 1.69 µg/mL); in the data set on Staphylococcus aureus [18] it was 3.9 µM (≈ 1.69 µg/mL). Also, the MBC (commonly the smallest concentration meeting the test's criterion for killing) in the data set on Staphylococcus aureus [19] is 7.8 µM (≈ 3.37 µg/mL); with Staphylococcus aureus [20], 15.6 µM (≈ 6.75 µg/mL); in [21] it was 31.2 µM (≈ 13.5 µg/mL); in the data set on Staphylococcus aureus [22] it was 7.8 µM (≈ 3.37 µg/mL); in the data set with Staphylococcus aureus [23], 7.8 µM (≈ 3.37 µg/mL). Also, the IC50 (usually the point on the concentration scale where inhibition reaches its midpoint) at 72 h in [24] is 125000 nM. For the same compound, in data set [25], the selectivity ratio amounted to 32.

With `O=C(O)c1cn(C2CC2)c2cc(N3CCNCC3)c(F)cc2c1=O` [CIPROFLOXACIN], the zone of inhibition at 50 µM was determined as 17.4 mm in data set [3]; 24.5 mm in the data set on Staphylococcus aureus [5]; 15.9 mm with Enterococcus faecalis [6]; 14.5 mm in the data set with Klebsiella pneumoniae [8]; 11.2 mm in the data set on Escherichia coli [11]; 24.2 mm with Pseudomonas aeruginosa. In addition, in the data set on Staphylococcus aureus [18], the MIC stood at 1.9 µM (≈ 0.63 µg/mL). Besides, the MBC with Staphylococcus aureus [23] was 3.9 µM (≈ 1.29 µg/mL). Further, the IZ entry in the data set on Klebsiella pneumoniae [26] and with Klebsiella pneumoniae [27] was “inactive” throughout.

Regarding `O=P(O)(O)C(CCCc1ccc(-c2ccccc2)cc1)S(=O)(=O)O` (configuration not stated), in data set [28], the Ki (as a rule, a measure of affinity in units of concentration, obtained from inhibition or displacement) worked out at 6 nM.

Turning to `O=P(O)(O)C(CCCc1ccc(-c2ccccc2)cc1)P(=O)(O)O`, in data set [28], the affinity corresponds to a Ki of 0.2 nM.

In [28], `O=P(O)(O)C(CCCc1ccc(-c2ccc(Br)cc2)cc1)S(=O)(=O)O` (configuration not stated) came in with a Ki of 135 nM.

Take `Cc1ccc(C(C)C)c(OCc2cn(CCN3C(=O)C(=O)c4ccccc43)nn2)c1`: the zone of inhibition at 50 µM turned out to be 20.2 mm with Staphylococcus aureus [1]; 22.2 mm in the data set with Staphylococcus aureus [2]; 22.7 mm in data set [3]; 20.2 mm in the data set on Staphylococcus aureus [4]; 18.2 mm in the data set with Staphylococcus aureus [5]; 15.4 mm in the data set with Enterococcus faecalis [6]. The zone of inhibition at 50 µM in the data set with Enterococcus faecalis [7] is 18.3 mm; in the data set with Klebsiella pneumoniae [8] it was 18.3 mm; with Klebsiella pneumoniae [9], 16.4 mm; in the data set with Klebsiella pneumoniae [10], 16.5 mm; in the data set on Escherichia coli [11], 18.6 mm; in the data set with Escherichia coli [12], 15.2 mm. In addition, the zone of inhibition at 50 µM with Escherichia coli [13] was determined as 14.4 mm; with Enterobacter cloacae, 16.5 mm; in the data set with Acinetobacter baumannii, 13.3 mm; with Pseudomonas aeruginosa, 18.2 mm. Moreover, the MIC amounted to 62.5 µM (≈ 25.3 µg/mL) with Staphylococcus aureus [14], 15.6 µM (≈ 6.31 µg/mL) with Staphylococcus aureus [15], 15.6 µM (≈ 6.31 µg/mL) in [16] and 62.5 µM (≈ 25.3 µg/mL) with Staphylococcus aureus [17]. Moreover, the MBC with Staphylococcus aureus [19] stood at 125 µM (≈ 50.6 µg/mL); with Staphylococcus aureus [20] it was 31.2 µM (≈ 12.6 µg/mL); in data set [21] it was 31.2 µM (≈ 12.6 µg/mL); with Staphylococcus aureus [22], 125 µM (≈ 50.6 µg/mL). For the same compound, the IC50 at 72 h in data set [24] is 250000 nM. Further, the selectivity ratio in data set [25] was determined as 4.
